Results as given in paper PMC4500736 (Journal of neuroscience methods, 2015).
Where no end group is shown, it is not given here.

Legend:
[1] = test system: unilateral 6-OHDA lesioned F344 rats; experiment: DA and DA metabolite levels; assay type: in vivo, rat; conditions: 5 weeks post 6-OHDA, 300 μg intranasal daily, p < 0.01
[2] = test system: unilateral 6-OHDA lesioned F344 rats; experiment: d-amphetamine-induced rotation in 6-OHDA-lesioned rats; assay type: in vivo, rat; conditions: animals taken out to 6 weeks (data not shown), n = 3 DNSP-11, n = 2 vehicle
[3] = dissolved in 0.9% sterile saline; cited from earlier work
normal F344 rats = assay type: in vivo, rat; conditions: 300 μg intranasal 5 days a week for 3 weeks, p < 0.05
Procedure, shortened: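 Normal F344 rats under light isoflurane (~1.0–3.0% with […]), supine. Striatum and SN harvested as 2 mm sections, frozen −80 °C. DA, DOPAC, HVA by HPLC-EC (ng/g wet tissue); turnover ratios; one-way ANOVA, Bonferroni.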

[4] = test system: unilateral 6-OHDA lesioned F344 rats; experiment: TH+ fiber density in the SNpr of 6-OHDA lesioned rats; assay type: in vivo, rat; conditions: mean ± SEM
Procedure, shortened: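 Unilateral 3-site striatal 6-OHDA lesion (right hemisphere). Intranasal test compound 300 μg or vehicle daily for 7 days pre-lesion, ~60 min before infusion, then 35 ± 3 days. Midbrain fixed in 4% paraformaldehyde for 24 h, then 15 & 30% sucrose; 30 μm coronal sections. Ipsilateral SNpr TH+ immunoreactive area measured at −5.24, −5.60 and −5.96 mm from bregma. Two-tailed unpaired t-test.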

PPEAPAEDRSL-NH2 [DNSP-11, Dopamine neuron stimulating peptide-11]
reduction in DA turnover in the ipsilateral side to the lesion compared to vehicle [1]: 39%
reduction in d-amphetamine-induced rotations compared to vehicle [2]: 21%
stability in 0.9% sterile saline [3]: stable
increase in DA turnover in the SN compared to vehicle (normal F344 rats): 34%
increase in DA turnover in the striatum compared to vehicle (normal F344 rats): 25%
Fiber Density for the Lesioned SNpr, Rostral ([4]; n = 6, vehicle 0.20 ± 0.03): 0.26 ± 0.09
Fiber Density for the Lesioned SNpr, Middle ([4]; n = 6, vehicle 0.22 ± 0.07): 0.41 ± 0.20
Fiber Density for the Lesioned SNpr, Caudal ([4]; n = 6, vehicle 1.10 ± 0.67): 0.91 ± 0.41
